Assay results from different studies.
Lines come from different studies, so protocols differ. Converted amounts (≈) assume the structure as drawn.
Organism: Mycobacterium tuberculosis
Observed: microbial growth

| SMILES | assay | test system | setting | quantity | value |
| --- | --- | --- | --- | --- | --- |
| COc1cccc2c1C(=O)c1c(O)c3c(c(O)c1C2=O)C[C@@](O)(C(C)=O)C[C@@H]3O[C@H]1C[C@H](N)[C@H](O)[C@H](C)O1 | resazurin | H37RV |  | MIC | 1.25 µM |
| Nc1sc2c(c1C(=O)O)CCN(C(=O)OCc1ccccc1)C2 | resazurin | H37RV |  | MIC | > 300 µM |
| Cc1cc2nc(C(=O)N(C)C)cc(-c3ccccc3Cl)c2c(C)c1-c1ccncc1 |  | H37RV |  | MIC90 | 20 µM (≈ 8.32 µg/mL) |
| Nc1sc2c(c1C(=O)NC13CC4CC(CC(C4)C1)C3)CCCC2 | resazurin | H37RV |  | MIC | > 300 µM |
| CC(=O)[C@]1(O)Cc2c(O)c3c(c(O)c2[C@@H](O[C@H]2C[C@H](N)[C@H](O)[C@H](C)O2)C1)C(=O)c1ccccc1C3=O | resazurin | H37RV |  | MIC | 80 µM |
| CCOC(=O)c1c(NC(=O)c2c(F)c(F)c(F)c(F)c2F)sc2c1CCN(C(=O)OC(C)(C)C)C2 | resazurin | H37RV |  | MIC | < 100 µM |
| CCCCOC(=O)Nc1cc2nc(C3CCCCC3)[nH]c2cc1N1CCCC1 | resazurin | H37RV |  | MIC99 | 0.39 µg/mL |
| [H]/N=C(/N)N[C@H]1[C@H](O)[C@@H](O)[C@H](O[C@@H]2O[C@@H](C)[C@](O)(C=O)[C@H]2O[C@@H]2O[C@@H](CO)[C@H](O)[C@@H](O)[C@@H]2NC)[C@@H](N/C(N)=N\[H])[C@@H]1O | disc diffusion | ATCC25177 | 5 µg/disc, 12 days | inhibition zone | 30 mm |
| Cc1cccc(C)c1-c1ccnc2cc(C)c(-c3ccc(CN4CCOCC4)cc3)c(C)c12 |  | H37RV |  | MIC90 | 5 µM (≈ 2.18 µg/mL) |
| O=C(Nc1cc2nc(C3CCCCC3)[nH]c2cc1N1CCCC1)OCc1ccccc1 | resazurin | H37RV |  | MIC99 | 1.56 µg/mL |
| CO[C@H]1/C=C/O[C@@]2(C)Oc3c(C)c(O)c4c(O)c(c(/C=N/N5CCN(C)CC5)c(O)c4c3C2=O)NC(=O)/C(C)=C\C=C\[C@H](C)[C@H](O)[C@@H](C)[C@@H](O)[C@@H](C)[C@H](OC(C)=O)[C@@H]1C | resazurin | ATCC27294 H37RV | 7 days | MIC | 0.06 µg/mL |
| Nc1nc(-c2cccc(-c3ccccc3)c2)nc2c1ncn2[C@@H]1O[C@H](COS(=O)(=O)NC(=O)c2ccccc2O)[C@@H](O)[C@H]1O |  | H37RV | pH 6.6 | MIC99 | 25 to 50 µM |
| CCOC(=O)c1c(NC(=O)c2c(F)c(F)c(F)c(F)c2F)sc2c1CCN(CC)C2 | resazurin | H37RV |  | IC50 | 0.65 µM |
| Nc1nc(-c2ccc(-c3ccccc3)cc2)nc2c1ncn2[C@@H]1O[C@H](COS(=O)(=O)NC(=O)c2ccccc2O)[C@@H](O)[C@H]1O |  | H37RV | pH 6.6 | MIC99 | 25 to 50 µM |
| Cc1cc2nc(C(=O)O)cc(-c3ccccc3Cl)c2c(C)c1-c1ccncc1 |  | H37RV |  | MIC90 | 80 µM (≈ 31.1 µg/mL) |
